Assay results taken from BindingDB's records for doi:10.1016/j.bmcl.2005.10.065 (Cytrx Laboratories, 2005).

Molecular target: T1, NADP-dependent malic enzyme (Homo sapiens, UniProt P48163)
T1 sequence (P48163 whole entry): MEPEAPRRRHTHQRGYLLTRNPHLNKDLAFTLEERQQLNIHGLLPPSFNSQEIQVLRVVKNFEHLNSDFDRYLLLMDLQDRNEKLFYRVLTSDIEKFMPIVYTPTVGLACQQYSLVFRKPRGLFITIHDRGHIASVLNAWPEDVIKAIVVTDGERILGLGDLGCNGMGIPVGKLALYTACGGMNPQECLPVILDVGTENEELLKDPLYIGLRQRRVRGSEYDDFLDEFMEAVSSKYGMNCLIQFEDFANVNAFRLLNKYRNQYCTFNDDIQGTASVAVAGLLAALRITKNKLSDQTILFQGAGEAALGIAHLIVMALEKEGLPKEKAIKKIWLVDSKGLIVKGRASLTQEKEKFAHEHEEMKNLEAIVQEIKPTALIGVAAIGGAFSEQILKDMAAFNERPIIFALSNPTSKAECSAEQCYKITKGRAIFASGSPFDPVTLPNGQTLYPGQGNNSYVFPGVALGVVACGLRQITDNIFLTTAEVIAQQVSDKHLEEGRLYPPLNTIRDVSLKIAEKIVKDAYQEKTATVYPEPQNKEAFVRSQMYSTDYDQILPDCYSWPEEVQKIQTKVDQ
Experiment: Inhibitory activity against cytosolic malic enzyme
Procedure, shortened: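 Coupled endpoint assay. Enzyme pre-incubated with compound 45 min at room temperature in 85 mM Tris pH 7.5 containing 2 mM malic acid and 5 mM MnCl2. Reaction started with 124 µM NADP, run 30 min at room temperature, stopped with 0.5 M EDTA. NADPH formed read via MTS/PMS reduction to formazan, absorbance at 492 nm.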

IC50 | SMILES
> 20 µM | COc1ccc(N2CCN(c3cc(O)n(-c4ccccc4)c3O)CC2)cc1 [3-(4-(4-methoxyphenyl)piperazin-1-yl)-1-phenylpyrrolidine-2,5-dione]
> 20 µM | COc1ccc(N2CCN(c3cc(O)n(-c4cccc(Cl)c4Cl)c3O)CC2)cc1 [1-(2,3-dichlorophenyl)-3-(4-(4-methoxyphenyl)piperazin-1-yl)pyrrolidine-2,5-dione]
